Active and inactive are the calls of the source.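 Rule for the calls: active = compounds slowing the HCV NS3-NS4A protease by half at 50 µM or lower, per IC50; inactive = the rest.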

From PubChem BioAssay AID623964 (The Scripps Research Institute Molecular Screening Center, 2012) come the findings set out here.

The target in the experiment is Hepatitis C virus NS3-NS4A protease (single-chain scNS3-4A). The experiment can be described thus: inhibitors of HCV NS3-NS4A protease, late-stage follow-up, selectivity assay for HCV NS3 helicase inhibitor project, biochemical, FRET peptide fluorescence, powder samples (AID 623964). The note with it: scNS3-4A protease, FRET peptide cleavage fluorescence. Summed up:
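System: single-chain HCV NS3-NS4A protease (scNS3-4A); Input: 10 nM scNS3-4A protease enzyme; Reagent: quenched FRET peptide substrate, 5-FAM donor with QXL 520 quencher; Detection: 5-FAM fluorescence recovery; Evaluation: IC50 from Hill-equation fit of initial velocities; Benchmarks: DMSO-only reference velocity.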
As to `Cc1ccc2nc(-c3ccc4nc(-c5ccc(NC(=O)c6ccc(N)cc6)cc5)sc4c3)sc2c1S(=O)(=O)O`, the IC50 (commonly the concentration that gives 50% inhibition) was 39 µM. On to `O=C(CCCCCCC(=O)Nc1ccc(-c2nc3ccccc3[nH]2)cc1)Nc1ccc(-c2nc3ccccc3[nH]2)cc1`, for which the IC50 was 47 µM. Turning to `COc1ccc(C(=O)Nc2ccc(-c3nc4ccc(-c5nc6ccc(C)c(S(=O)(=O)O)c6s5)cc4s3)cc2)cc1`, the IC50 result was “inactive”. Take `Cc1ccc2nc(-c3ccc4nc(-c5ccc(NC(=O)c6cccc(Cl)c6)cc5)sc4c3)sc2c1S(=O)(=O)O`: the IC50 is > 100 µM (inactive). In the case of `Cc1ccc2nc(-c3ccc4nc(-c5ccc(NC(=O)c6ccc(Br)cc6)cc5)sc4c3)sc2c1S(=O)(=O)O`, the IC50 is 6 µM. For `Cc1ccc2nc(-c3ccc4nc(-c5ccc(NC(=O)c6ccc(F)cc6)cc5)sc4c3)sc2c1S(=O)(=O)O`, the IC50 result is “inactive”. In the case of `Cc1ccc2nc(-c3ccc4nc(-c5ccc(NC(=O)c6ccc7nc(-c8ccc(N)cc8)sc7c6)cc5)sc4c3)sc2c1S(=O)(=O)O` it was 7 µM. For `Cc1ccc2nc(-c3ccc4nc(-c5ccc(NC(=O)Nc6ccc(Cl)cc6)cc5)sc4c3)sc2c1S(=O)(=O)O`, the IC50 was 13 µM. For `Cc1ccc2nc(-c3ccc4nc(-c5ccc(NC(=O)c6cc(C(F)(F)F)cc(C(F)(F)F)c6)cc5)sc4c3)sc2c1S(=O)(=O)O`, the IC50 is 23 µM. Take `Cc1cc(C(O)(c2ccc(Nc3ccccc3)cc2)c2ccc(Nc3ccc(S(=O)(=O)O)cc3)cc2)ccc1N` (stereo not drawn): the IC50 result was “inactive”. As to `Cc1ccc2nc(-c3ccc4nc(-c5ccc(NC(=O)c6ccc(C(C)(C)C)cc6)cc5)sc4c3)sc2c1S(=O)(=O)O`, the IC50 result is “inactive”. In the case of `CCOc1ccc2c(NNC(=O)c3cnccn3)c3c(nc2c1)CCCC3` it was > 100 µM (inactive); in that of `Cc1ccc2nc(-c3ccc(NC(=O)c4ccc(NC(=O)Nc5ccccc5)cc4)cc3)sc2c1S(=O)(=O)O`, > 100 µM (inactive). With `COc1ccc(NC(=O)Nc2ccc(-c3nc4ccc(-c5nc6ccc(C)c(S(=O)(=O)O)c6s5)cc4s3)cc2)cc1`, the IC50 was > 100 µM (inactive). Then `Cc1ccc2nc(-c3ccc4nc(-c5ccc(NC(=O)c6ccc(C(F)(F)F)cc6)cc5)sc4c3)sc2c1S(=O)(=O)O`, with 5 µM; and `Cc1ccc2nc(-c3ccc4nc(-c5ccc(NC(=O)Nc6ccccc6)cc5)sc4c3)sc2c1S(=O)(=O)O`, with > 100 µM (inactive); and `Cc1ccc2nc(-c3ccc4nc(-c5ccc(NC(=O)c6ccc7ccccc7c6)cc5)sc4c3)sc2c1S(=O)(=O)O`, with > 100 µM (inactive). In the case of `COC(=O)c1ccc(C(=O)Nc2ccc(-c3nc4ccc(-c5nc6ccc(C)c(S(=O)(=O)O)c6s5)cc4s3)cc2)cc1` it was > 100 µM (inactive). With `Cc1ccc2nc(-c3ccc4nc(-c5ccc6nc(-c7ccc8nc(-c9ccc(N)cc9)sc8c7)sc6c5)sc4c3)sc2c1S(=O)(=O)O`, the concentration for half-maximal inhibition (IC50) is 2 µM. `CN1CCN(Cc2cc(CN3CCN(C)CC3)c(O)c(=O)c(CN3CCN(C)CC3)c2)CC1`: the IC50 is > 100 µM (inactive). In the case of `COc1cccc2c(=O)c3cc(Cl)cc(C(=O)Nc4cc(Cl)ccn4)c3[nH]c12` it was “inactive”; in that of `Cc1ccc2nc(-c3ccc4nc(-c5ccc(NC(=O)c6ccc(Cl)c(Cl)c6)cc5)sc4c3)sc2c1S(=O)(=O)O`, 13 µM. `Cc1ccc2nc(-c3ccc4nc(-c5ccc(NC(=O)c6cc(C(F)(F)F)ccc6F)cc5)sc4c3)sc2c1S(=O)(=O)O`: the IC50 entry was “inactive”.
